Measurements from ChEMBL document CHEMBL1142220, “Small-molecule synergist of the Wnt/beta-catenin signaling pathway” (Proc Natl Acad Sci U S A, 2007).
Active and inactive are the calls of the source. No cut-off for these calls is given here.

Assays:
HEK293 [1] = assay: Effect on Wnt/[…] reporter pathway in HEK293 cells expressing super(8X)TOPFlash reporter assessed as luciferase activity in presence of Wnt-3a; format: functional, cell-based; conditions: Homo sapiens
Method in brief: (§1)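 HEK293 cells transfected with Super(8X)TOPFlash reporter plus renilla control; 24 h post-transfection, compound added over a dose range with or without Wnt-3a conditioned medium (1:1 vol/vol to growth medium); firefly luciferase read 36 h later, normalized to renilla; error bars SD.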

HEK293 [2] = assay: Reduction of super(8X)TOPFlash reporter activity in HEK293 cells at 0.25 uM in presence of Wnt-3a conditional medium relative to control; format: functional, Homo sapiens; design: scale not given: the % may be the effect or the level left
Method in brief: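 HEK293 cells carrying the Super(8X)TOPFlash luciferase reporter, treated at 0.25 μM in Wnt-3a conditioned medium; reporter luciferase activity compared with DMSO-treated control cells under the same Wnt-3a stimulation.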

HEK293 [3] = assay: Induction of Wnt-3a-induced Axin2 gene expression in HEK293 cells in presence of Wnt-3a; format: functional, cell-based; conditions: Homo sapiens
[4] = Activation of Wnt/[…] pathway in Xenopus embryos assessed as full axis formation at 10 uM in presence of XWnt-8 RNA after 24 hrs; format: functional
Method in brief: (§2)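 XWnt-8 RNA (0.5 pg) co-injected with 10 nL of 10 μM compound (or 10 nL water) into one ventral blastomere at 16- to 32-cell stage; embryos kept 24 h, then scored for partial versus full double axis formation.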

[5] = biological target: ADP-ribosylation factor 6 (Mus musculus) (UniProt P62331); assay: Inhibition of ADP-ribosylation factor 6 activity in mouse NIH3T3 cells assessed as increase in endogenous ARF6-GTP level at 2.5 uM relative to control; format: cell-based
HEK293 [6] = assay: Effect on Wnt/[…] reporter pathway in HEK293 cells expressing super(8X)TOPFlash reporter plasmid assessed as luciferase activity in presence of recombinant Wnt-3a; format: functional, cell-based; conditions: Homo sapiens
HEK293 [7] = assay: Induction of Wnt-3a-induced DKK1 gene expression in HEK293 cells in presence of Wnt-3a; format: functional, cell-based; conditions: Homo sapiens
[8] = biological target: ADP-ribosylation factor 6 (Mus musculus) (UniProt P62331); assay: Inhibition of ADP-ribosylation factor 6 activity in mouse NIH3T3 cells assessed as increase in endogenous ARF6-GTP level at 1 uM relative to control; format: cell-based
MDA-MB-231 [9] = assay: Inhibition of migration of AMAP1 expressing human MDA-MB-231 cells at 2.5 uM relative to control; format: functional; design: scale not given: the % may be the effect or the level left
Method in brief: (§3)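 Modified Boyden chambers, filter underside coated with 5 μg/cm² Matrigel; MDA-MB-231 cells (5,000/well) seeded upper chamber in RPMI1640 with 0.5% BSA plus compound, lower chamber DMEM with 10% FBS; after 12 h, cells on lower side counted by microscopy versus DMSO.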

HEK293 [10] = assay: Effect on Wnt/[…] reporter pathway in HEK293 cells expressing super(8X)TOPFlash reporter plasmid assessed as luciferase activity; format: functional, Homo sapiens; method in brief: as §1
MDA-MB-231 [11] = assay: Inhibition of migration of AMAP1 expressing human MDA-MB-231 cells; format: functional, cell-based; method in brief: as §3
[12] = Activation of Wnt/[…] pathway in Xenopus embryos assessed as partial double axis formation at 10 uM in presence of XWnt-8 RNA after 24 hrs; format: functional; method in brief: as §2
HEK293 [13] = assay: Effect on Wnt/[…] reporter pathway in HEK293 cells expressing super(8X)TOPFlash reporter assessed as luciferase activity at 2.5 uM in presence of Wnt-3a; format: functional, Homo sapiens
Method in brief: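 HEK293 cells (20,000/well) reverse-transfected with Super(8X)TOPFlash and pTK-RL (Fugene6), 24 h at 37°C; compound 2.5 μM plus Wnt-3a conditioned medium (1:1 vol/vol) added; Dual-Glo luciferase read 36 h later, fold activation normalized to renilla; mean of three independent data points.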

[14] = biological target: ADP-ribosylation factor GTPase-activating protein 1, ARFGAP1 (Homo sapiens) (UniProt Q8N6T3); assay: Binding affinity to purified ARFGAP1 by surface plasmon resonance analysis
HEK293 [15] = assay: Effect on Wnt/[…] reporter pathway in HEK293 cells expressing superFOPFlash reporter plasmid assessed as luciferase activity at 0.11 to 25 uM in presence of Wnt-3a; format: functional, cell-based; conditions: Homo sapiens, 0.011 to 25 uM, in the assay text read “0.011 to 25 uM” for “0.11 to 25 uM”
Method in brief: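 SuperFOPFlash reporter (mutated β-catenin/TCF sites) transfected into HEK293 cells; compound 0.011–25 μM given with Wnt-3a conditioned medium 24 h after transfection; luciferase read after 36 h, normalized to renilla.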

Sequence of ADP-ribosylation factor 6 (Mus musculus) (P62331 whole entry): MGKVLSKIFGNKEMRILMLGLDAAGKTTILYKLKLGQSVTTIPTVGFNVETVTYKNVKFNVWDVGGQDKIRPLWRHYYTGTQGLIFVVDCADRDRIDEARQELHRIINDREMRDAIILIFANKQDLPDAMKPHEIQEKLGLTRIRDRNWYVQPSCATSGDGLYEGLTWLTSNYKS
Sequence of ADP-ribosylation factor GTPase-activating protein 1, ARFGAP1 (Homo sapiens) (Q8N6T3 whole entry, looked up): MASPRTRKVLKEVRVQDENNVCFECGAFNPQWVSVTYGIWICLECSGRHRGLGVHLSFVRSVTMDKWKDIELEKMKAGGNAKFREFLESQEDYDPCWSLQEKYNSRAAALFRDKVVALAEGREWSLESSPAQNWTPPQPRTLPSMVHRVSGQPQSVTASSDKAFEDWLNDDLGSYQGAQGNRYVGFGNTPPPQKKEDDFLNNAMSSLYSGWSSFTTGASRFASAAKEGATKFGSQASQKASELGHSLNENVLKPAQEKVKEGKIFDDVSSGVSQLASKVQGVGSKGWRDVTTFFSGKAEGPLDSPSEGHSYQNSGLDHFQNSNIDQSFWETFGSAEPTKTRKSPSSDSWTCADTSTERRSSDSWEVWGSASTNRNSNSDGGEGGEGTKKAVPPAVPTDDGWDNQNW

OC[C@@H](Cc1ccccc1)Nc1nc(Oc2ccc3c(c2)CCC3)nc2c1ncn2Cc1ccc(-c2ccccc2)cc1
EC50 (HEK293 [1]): > 7.1 µM

C[C@H]1CCC/C=C/[C@@H]2C[C@H](O)C[C@H]2[C@H](O)/C=C/C(=O)O1 [BREFELDIN A]
Activity (HEK293 [2]): 50%

O=[N+]([O-])c1ccc(-c2ccc(Cn3cnc4c(N[C@H](CO)Cc5ccccc5)nc(Oc5ccc6c(c5)CCC6)nc43)cc2)cc1
EC50 (HEK293 [1]): 1.5 µM

[N-]=[N+]=Nc1ccc(C[C@@H](CO)Nc2nc(Oc3ccc4c(c3)CCC4)nc3c2ncn3Cc2ccc(-c3ccccc3)cc2)cc1
EC50 (HEK293 [1]): 0.6 µM

CC1(C)Cc2cc(Oc3nc(NCc4ccccc4)c4ncn(Cc5ccc(-c6ccccc6)cc5)c4n3)ccc2O1
EC50 (HEK293 [1]): 1.7 µM

OC[C@H](Cc1ccccc1)Nc1nc(Nc2cccc3ccccc23)nc2c1ncn2Cc1ccc(-c2ccccc2)cc1
EC50 (HEK293 [1]): > 7.1 µM

OC[C@H](Cc1ccccc1)Nc1nc(Oc2cccc(-c3ccccc3)c2)nc2c1ncn2Cc1ccc(-c2ccccc2)cc1
EC50 (HEK293 [1]): 3.1 µM

OC[C@H](Cc1ccccc1)Nc1nc(Oc2ccc3c(c2)CCC3)nc2c1ncn2Cc1ccc(-c2ccccc2)cc1
Activity (HEK293 [3]): Active | Activity [4]: 20.9% | Activity [5]: Active | EC50 (HEK293 [1]): 0.5 µM | Activity (HEK293 [6]): Active | Activity (HEK293 [7]): Active | Activity [8]: Active | Activity (MDA-MB-231 [9]): 80% | Activity (HEK293 [10]): 2 | Activity (MDA-MB-231 [11]): Dose-dependent effect | Activity [12]: 30.2% | Activity (HEK293 [13]): 200 | Kd [14]: 0.62 µM | Activity (HEK293 [15]): inactive

OC[C@H](Cc1ccccc1)Nc1nc(Oc2ccc3c(c2)CCC3)nc2c1ncn2Cc1ccccc1
EC50 (HEK293 [1]): > 7.1 µM

O=[N+]([O-])c1ccc(C[C@@H](CO)Nc2nc(Oc3ccc4c(c3)CCC4)nc3c2ncn3Cc2ccc(-c3ccccc3)cc2)cc1
EC50 (HEK293 [1]): 0.4 µM

FC(F)(F)c1ccc(Cn2cnc3c(NCCc4ccccc4)nc(Oc4ccc5c(c4)CCC5)nc32)cc1
EC50 (HEK293 [1]): > 7.1 µM

OC[C@H](Cc1ccccc1)Nc1nc(NCc2ccc3c(c2)OCO3)nc2c1ncn2Cc1ccc(-c2ccccc2)cc1
EC50 (HEK293 [1]): > 7.1 µM

OC[C@H](Cc1ccccc1)Nc1nc(Oc2cccc3ccccc23)nc2c1ncn2Cc1ccc(-c2ccccc2)cc1
EC50 (HEK293 [1]): 4.6 µM
